Source: PubChem BioAssay AID743238 (Broad Institute, 2013)
The campaign covered roughly 360,000 compounds. About 200 (0.056%) were called active. Only a selection was taken, and actives are over-represented in it overall. Unmarked numbers belong to inactive results.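 How the source made its calls: active means mean normalized replicate activation at least 10% and every replicate at or above 10%; inconclusive means only one of the two criteria met; inactive means mean below 10% and not all replicates reach 10%.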

assay: activators of inactive X chromosome reactivation, primary screen, imaging, XiGFP fibroblasts, GFP high-content imaging, set 2 (AID 743238); details: XiGFP mouse fibroblasts, % GFP-positive cells imaging, 3 d; at 7.58 µM; active compounds read high; cells co-treated with 5-aza-dC sensitizer; scaled so ellipticine positive control = 100%;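 further: 0% = median of on-plate neutral control wells and 100% = ellipticine 6 µM median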
Procedure, shortened: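 assay system = SV40-immortalized XiGFP fibroblast cells, line 68-5-11 | buffer or medium = DMEM plus 5-aza-dC sensitizer | doses = single-point pinned compound dosing | times = 3-day compound exposure, then 15 min fixation at room temperature | benchmarks = positive control ellipticine, 6 µM final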

With C[C@@H](NC(=O)C[C@H]1C[C@@H]2c3cc(NC(=O)Nc4ccccc4F)ccc3O[C@@H]2[C@H](CO)O1)c1ccccc1 as the molecule, how does the activation read?
The activation was 0.315%.

With COC(=O)C[C@H]1CC[C@@H](NC(=O)c2ccccc2)[C@@H](CO)O1 as the molecule, how does the activation read?
Its activation is -0.033%.

With CSc1nnc(SCc2nc3sc(C(=O)O)c(C)c3c(=O)[nH]2)s1 as the molecule, how does the activation read?
Its activation is 0.212%.

With CCN1/C(=C\c2ccc3ccccc3[n+]2CC)Sc2cc(C)ccc21 as the molecule, how does the activation read?
Its activation is 415% (active).

For CC=Cc1ccc2n(c1=O)C[C@@H]1[C@@H](CO)[C@H](C(=O)NC3CCCC3)[C@H]2N1C(=O)c1cnccn1 (mixture of isomers), which activation is on record?
The activation was 0.002%.

Which activation does the source give for CCC(=O)N1CC2(CCN(Cc3ccc(Cl)cc3)CC2)c2c(n(C)c3cc(OC)ccc23)[C@@H]1CO here?
Its activation is 0.134%.

For N#C[C@@H]1[C@H](c2ccccc2-c2cccc(F)c2)[C@@H](CO)N1C(=O)C1CCCC1, which activation is on record?
Its activation is 0.007%.

With C[C@@H]1CN([C@H](C)CO)C(=O)c2cc(NC(=O)CCCCCC(=O)Nc3ccccc3N)ccc2O[C@@H]1CN(C)S(=O)(=O)c1ccc(Cl)cc1 as the molecule, how does the activation read?
Its activation is -0.749%.

For Cc1ccccc1-c1ccc([C@H]2[C@@H](CO)N3C(=O)CN(C(=O)c4cccnc4)C[C@@H]23)cc1, which activation is on record?
Its activation is 0.209%.

With C[C@@H](NC(=O)[C@H]1[C@H](CO)[C@H]2Cn3c(cccc3=O)[C@@H]1N2Cc1cccnc1)c1ccccc1 as the molecule, how does the activation read?
Its activation is 0.133%.

Which activation does the source give for C[C@@H]1CN([C@@H](C)CO)C(=O)c2cc(NC(=O)Nc3cccc4ccccc34)ccc2O[C@H]1CN(C)Cc1ccc(Oc2ccccc2)cc1 here?
Its activation is 0.262%.

With Cc1ccc(S(=O)(=O)Nc2ccc3c(c2)C(=O)N([C@@H](C)CO)C[C@H](C)[C@@H](CN(C)CC2CC2)O3)cc1 as the molecule, how does the activation read?
The activation was -0.069%.

Which activation does the source give for CCS(=O)(=O)N1CC2(CN(C(=O)c3ccc(F)cc3)[C@@H](CO)c3c2c2ccc(OC)cc2n3C)C1 here?
The activation was 0.267%.

For C[C@H]1CN([C@@H](C)CO)C(=O)c2cccc(NS(=O)(=O)c3ccc(F)cc3)c2O[C@@H]1CN(C)C, which activation is on record?
Its activation is -0.0195%.

For CCOC(=O)c1sc2nc(C)nc(SCC(N)=O)c2c1C, which activation is on record?
Its activation is -0.02%.

For COc1cccc(/C=C/C(=O)OCC(=O)N2CCCc3ccccc32)c1, which activation is on record?
Its activation is 0.22%.

With C[C@H]1CCCCO[C@@H](CN(C)C(=O)Nc2ccccc2)[C@@H](C)CN([C@@H](C)CO)C(=O)c2cc(NC(=O)CCC(F)(F)F)ccc2O1 as the molecule, how does the activation read?
Its activation is 0.045%.

With CN1C(=O)c2cc(NC(=O)c3ccc(Cl)cc3)ccc2OC[C@H]2O[C@H](CC(=O)O)CC[C@H]21 as the molecule, how does the activation read?
Its activation is 0.521%.

Which activation does the source give for O=C(C[C@@H]1CC[C@H]2[C@@H](COC[C@@H](O)CN2S(=O)(=O)c2cccc(F)c2)O1)NCCCN1CCOCC1 here?
The activation was -0.0535%.

Which activation does the source give for C[C@@H]1CN([C@H](C)CO)C(=O)c2cccc(NS(C)(=O)=O)c2O[C@@H]1CN(C)S(=O)(=O)c1cccs1 here?
Its activation is -1.35%.

For COc1ccc(NC(=O)N(C)C[C@@H]2OCCCC[C@H](C)Oc3ccc(NS(=O)(=O)c4c(C)noc4C)cc3C(=O)N([C@@H](C)CO)C[C@@H]2C)cc1, which activation is on record?
Its activation is 0.115%.

With COc1ccccc1C(=O)N/C(=C/c1ccc2c(c1)OCO2)C(=O)Nc1cccc(C(=O)O)c1 as the molecule, how does the activation read?
The activation was 0.184%.

For O=C(c1ccc(F)cc1)N1CC(=O)N2[C@@H](CO)[C@H](c3ccc(C4=CCCC4)cc3)[C@@H]2C1, which activation is on record?
The activation was 0.604%.

Which activation does the source give for CC[C@H]1CC=CC[C@@H](C)Oc2ccccc2C(=O)N(C)[C@H](Cc2ccccc2)C(=O)N1 (mixture of isomers) here?
Its activation is -0.034%.

For C[C@@H]1CCCCO[C@H](CN(C)C(=O)Nc2cccc3ccccc23)[C@@H](C)CN([C@@H](C)CO)C(=O)c2cc(NC(=O)Nc3ccc(F)cc3)ccc2O1, which activation is on record?
Its activation is -0.01%.

For COc1ccccc1NC(=O)N1CC(=O)N2[C@H](CO)[C@@H](c3ccc(C#Cc4ccc(F)cc4)cc3)[C@H]2C1, which activation is on record?
The activation was -0.0395%.

Which activation does the source give for C[C@H](CO)N1C[C@H](C)[C@H](CN(C)Cc2ccc(C(=O)Nc3ccccc3N)cc2)Oc2ccc(NC(=O)Nc3ccccc3)cc2CC1=O here?
The activation was 0.0505%.

For OC[C@@H]1[C@@H](c2ccccc2)C2(CN(Cc3cccc(F)c3)C2)N1CC1CCCC1, which activation is on record?
The activation was -0.0685%.

For C[C@@H](O)C#Cc1ccc([C@@H]2[C@@H](CO)N3CCCCN(C(=O)c4ccc(F)cc4)C[C@@H]23)cc1, which activation is on record?
Its activation is 0.907%.

For Cc1noc(C)c1NC(=O)N(C)C[C@@H]1Oc2c(NC(=O)C3CCCCC3)cccc2C(=O)N([C@H](C)CO)C[C@@H]1C, which activation is on record?
The activation was -0.974%.

Which activation does the source give for C[C@H]1CN([C@@H](C)CO)C(=O)c2cc(C3=CCCC3)cnc2O[C@H]1CN(C)Cc1ccccc1C(=O)O here?
The activation was -0.072%.

Which activation does the source give for COCC#Cc1ccc([C@@H]2[C@@H](CO)N3C(=O)CN(C(=O)Nc4cc(F)ccc4F)C[C@@H]23)cc1 here?
Its activation is 0.227%.

Which activation does the source give for COc1ccc2c3c(n(C)c2c1)[C@H](CO)N(CC1CCOCC1)CC31CCN(C(C)=O)CC1 here?
The activation was 0.008%.

With CCC(=C/c1sc2ccc3ccccc3c2[n+]1C)/C=C1\Sc2ccc3ccccc3c2N1C as the molecule, how does the activation read?
The activation was 68% (active).

For O=C(C[C@@H]1CC[C@@H]2[C@H](COC[C@H](O)CN2C(=O)C2CC2)O1)NCc1ccncc1, which activation is on record?
The activation was 0.085%.

Which activation does the source give for CC(C)NC(=O)N1[C@H](CO)[C@@H]2c3ccccc3N(C(=O)Nc3cccc(Cl)c3)C[C@@H]21 here?
Its activation is 0.198%.

Which activation does the source give for COc1cccc(S(=O)(=O)N[C@H]2C=C[C@@H](CC(=O)NCc3ccccc3)O[C@@H]2CO)c1 here?
Its activation is -0.504%.

With O=C(C[C@H]1C=C[C@@H](NC(=O)CC2CC2)[C@H](CO)O1)NCc1ccc(-c2ccccc2)cc1 as the molecule, how does the activation read?
The activation was 0.158%.

With C[C@@H]1CCCCO[C@@H](CN(C)S(=O)(=O)c2cn(C)cn2)[C@@H](C)CN([C@@H](C)CO)C(=O)c2cc(NC(=O)Nc3ccc(C(F)(F)F)cc3)ccc2O1 as the molecule, how does the activation read?
The activation was -0.98%.

Which activation does the source give for COc1ccc2c(c1)c(C(=O)N/N=C/c1cccs1)c(C)n2C here?
The activation was 0.148%.

With C[C@@H]1CN([C@@H](C)CO)C(=O)Cc2cc(NC(=O)C3CC3)ccc2O[C@H]1CN(C)C(=O)NC1CCCCC1 as the molecule, how does the activation read?
Its activation is -0.834%.

Which activation does the source give for Cc1ccc(NC(=O)c2cc([N+](=O)[O-])ccc2Cl)c(O)c1 here?
The activation was 0.0305%.

For C[C@@H]1CN([C@H](C)CO)C(=O)Cc2cc(NC(=O)Nc3ccc4c(c3)OCO4)ccc2O[C@@H]1CN(C)C(=O)Nc1ccccc1, which activation is on record?
Its activation is -0.384%.

For COCCN(C[C@H]1[C@@H](c2ccccc2)[C@H](CO)N1C(=O)C1CCC1)C(C)=O, which activation is on record?
The activation was 0.023%.

For N#C/C(=C/c1ccc(N2CCCCC2)o1)C(=O)NCCc1c[nH]c2ccccc12, which activation is on record?
Its activation is 119% (active).

For O=C([C@@H]1[C@@H](CO)[C@@H]2Cn3c(ccc(C4=CCCC4)c3=O)[C@H]1N2C(=O)c1ccncc1)N1CCCCC1, which activation is on record?
Its activation is 0.116%.

For CCCN1[C@H](CO)[C@H](c2ccc(C#CC3CCCCC3)cc2)[C@@H]1CNC(=O)C1CC1, which activation is on record?
The activation was 0.049%.

Which activation does the source give for COc1ccc2c3c(n(C)c2c1)[C@H](CO)NCC31CN(S(=O)(=O)c2cccc(C)c2)C1 here?
Its activation is 0.887%.

For C[C@@H]1CN([C@@H](C)CO)C(=O)CCCn2cc(nn2)CO[C@@H]1CN(C)S(=O)(=O)c1cccc(F)c1, which activation is on record?
Its activation is -0.223%.

For N#CC1(Nc2ccc3c4c(cccc24)CC3)CCCCC1, which activation is on record?
Its activation is 40% (active).

Which activation does the source give for C[C@@H](NC(=O)C[C@H]1CC[C@H]2[C@H](COc3ccc(NS(=O)(=O)c4ccc(Cl)cc4)cc3C(=O)N2C)O1)c1ccccc1 here?
The activation was -0.013%.

Which activation does the source give for COc1ccc(S(=O)(=O)Nc2ccc3c(c2)C(=O)N([C@@H](C)CO)C[C@H](C)[C@@H](CN(C)C(=O)c2ccccc2)OCCCC[C@H](C)O3)cc1 here?
The activation was 0.072%.

Which activation does the source give for CO[C@@H]1CN(C)C(=O)c2cc(NC(=O)c3cccc(F)c3)ccc2OC[C@H](C)N(C)C[C@@H]1C here?
The activation was -0.118%.

Which activation does the source give for C=C(C)C[C@H]1CCn2cc(nn2)COCCNC1=O here?
Its activation is 0.348%.

For O=C([C@@H]1[C@@H](CO)[C@@H]2Cn3c(ccc(-c4cncnc4)c3=O)[C@@H]2N1C(=O)C1CCC1)N1CCCCC1, which activation is on record?
Its activation is 0.322%.

With O=C(NC1Cc2ccccc2C1)[C@H]1[C@H](CO)[C@H]2Cn3c(ccc(C4=CCCCC4)c3=O)[C@H]2N1CC1CC1 as the molecule, how does the activation read?
Its activation is 0.397%.

Which activation does the source give for CNC(=O)C[C@H]1CC[C@@H]2[C@H](COc3ccc(NC(=O)Nc4cccc(F)c4)cc3C(=O)N2C)O1 here?
The activation was 0.022%.

With C[C@@H]1CN([C@@H](C)CO)S(=O)(=O)c2ccc(Br)cc2O[C@@H]1CN(C)C(=O)CN(C)C as the molecule, how does the activation read?
Its activation is 0.922%.

With O=C(c1cccc(F)c1)N1CC[C@@H]2[C@H](CO)Nc3ccc(C#Cc4ccccc4)cc3[C@@H]21 as the molecule, how does the activation read?
Its activation is 0.0425%.

With CNC[C@@H]1Oc2ccc(NC(=O)C3CCCCC3)cc2C(=O)N([C@@H](C)CO)C[C@H]1C as the molecule, how does the activation read?
Its activation is -1.11%.

Which activation does the source give for C[C@H](O)C#Cc1ccc2c(c1)O[C@@H](CN(C)Cc1cccnc1)[C@H](C)CN([C@H](C)CO)S2(=O)=O here?
Its activation is 0.253%.

For COc1ccc(NC(=O)Nc2ccc3c(c2)[C@H]2C[C@H](CC(=O)NC4CCCC4)O[C@@H](CO)[C@H]2O3)cc1, which activation is on record?
The activation was 4.51%.

For CO[C@@H]1CN(C)C(=O)c2ccc(NC(=O)C3CC3)cc2OC[C@H](C)N(C(=O)c2ccccc2)C[C@@H]1C, which activation is on record?
The activation was 0.643%.

Which activation does the source give for CCC(=O)N1CC(=O)N2[C@@H](CO)[C@@H](c3ccc(C#CC4CCCC4)cc3)[C@@H]2C1 here?
Its activation is -0.0225%.

Which activation does the source give for CN1CCN(C(=O)C[C@@H]2CC[C@@H]3[C@H](COC[C@H](O)CN3CC3CCOCC3)O2)CC1 here?
The activation was 0.0745%.
